The source of these data is ChEMBL document CHEMBL4393716, “5-Chlorobenzofuran-2-carboxamides: From allosteric CB1 modulators to potential apoptotic antitumor agents” (Eur J Med Chem, 2019).

Series [1] relates to MCF7. As to the kind of experiment: Cell cycle arrest in human MCF7 cells assessed as accumulation in pre G phase incubated for 24 hrs by annexin-V FITC and propidium iodide staining based flow cytometry analysis (reference value: 1.93 %). In kind it is functional. Background: In flow cytometry, cells or beads pass a laser one at a time.
For series [2], the system named is MCF7. The experiment in a line: Cell cycle arrest in human MCF7 cells assessed as accumulation in G0/G1 phase incubated for 24 hrs by annexin-V FITC and propidium iodide staining based flow cytometry analysis (reference value: 53.71 %). Format: functional.
A short description of series [3]: Cytotoxicity against human MCF10A cells assessed as reduction in cell viability at 50 uM incubated for 4 days by MTT assay. Format: cell-based, MCF-10A. The method in brief:
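Non-tumorigenic human mammary epithelial MCF-10A cells were exposed to compounds for 4 days. Viability was read by MTT reduction and expressed as percent viable cells.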

The subject of a further series is PANC-1. The experiment in a line: Antiproliferative activity against human PANC1 cells assessed as growth inhibition incubated for 48 hrs by MTT assay. In kind it is functional. The settings on record: PANC-1, 48 h. The method in brief:
(§1)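 MTT viability assay run on four human cancer lines: A549 (lung), MCF-7 (breast), Panc-1 (pancreatic) and HT29 (colon). GI50 derived per cell line from the MTT readout, following a previously reported protocol.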
(Formazan colour is commonly taken as a measure of viable cells.)

In series [4] the test system is MCF7. As to the kind of experiment: Induction of apoptosis in human MCF7 cells assessed as activation of cytochrome C level incubated for 24 hrs by enzyme assay relative to control. In kind it is functional. The method in brief: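 MCF-7 cells (ATCC) were cultured in RPMI 1640 plus 10% fetal bovine serum at 37 °C and stimulated with compounds. Cytochrome C level was measured and reported as fold over untreated control.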

Series [5] deals with MCF7. The experiment in a line: Antiproliferative activity against human MCF7 cells assessed as growth inhibition incubated for 48 hrs by MTT assay. Format: functional. The following applies: MCF7, 48 h. The method in brief: as §1
A further series relates to HT-29. The experiment in a line: Antiproliferative activity against human HT-29 cells assessed as growth inhibition incubated for 48 hrs by MTT assay. The following applies: HT-29, 48 h. Format: functional. The method in brief: as §1
For series [6], the system named is MCF7. The experiment in a line: Induction of apoptosis in human MCF7 cells assessed as necrotic cells at 0 to 8 umol/L incubated for 24 hrs by annexin-V FITC and propidium iodide staining based flow cytometry analysis (reference value: 0.68 %). Format: functional. The method in brief:
(§2)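 MCF-7 cells were stained with annexin-V-FITC and propidium iodide and analysed by flow cytometry. Cells were classed as early apoptotic, late apoptotic or necrotic.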

Series [7] concerns MCF7. As to the kind of experiment: Induction of apoptosis in human MCF7 cells assessed as early apoptotic cells at 0 to 8 umol/L incubated for 24 hrs by annexin-V FITC and propidium iodide staining based flow cytometry analysis (reference value: 0.88 %). In kind it is functional. The method in brief: as §2
In series [8] the test system is MCF7. The experiment in a line: Induction of apoptosis in human MCF7 cells assessed as late apoptotic cells at 0 to 8 umol/L incubated for 24 hrs by annexin-V FITC and propidium iodide staining based flow cytometry analysis (reference value: 0.37%). Format: functional. The method in brief: as §2
In series [9] the test system is MCF7. The experiment in a line: Induction of apoptosis in human MCF7 cells assessed as decrease in Bcl2 level incubated for 24 hrs by RT-PCR relative to control. Format: functional.
Series [10] has as its system MCF7. As to the kind of experiment: Cell cycle arrest in human MCF7 cells assessed as accumulation in G2/M phase incubated for 24 hrs by annexin-V FITC and propidium iodide staining based flow cytometry analysis (reference value: 8.87 %). In kind it is functional.
Series [11] has as its system MCF7. The experiment in a line: Cell cycle arrest in human MCF7 cells assessed as accumulation in S phase incubated for 24 hrs by annexin-V FITC and propidium iodide staining based flow cytometry analysis (reference value: 37.42 %). Format: functional.
The test system of series [12] is MCF7. The experiment in a line: Induction of apoptosis in human MCF7 cells assessed as activation of caspase-8 level incubated for 24 hrs by enzyme assay relative to control. In kind it is functional. The method in brief:
(§3)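 MCF-7 breast cells (ATCC) were grown in RPMI 1640 with 10% FBS at 37 °C, then treated with compounds. Active caspase-3, -8 or -9 protein was quantified (pg/mL) and expressed as fold over untreated control cells.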

The test system of series [13] is MCF7. As to the kind of experiment: Induction of apoptosis in human MCF7 cells assessed as activation of caspase-9 level incubated for 24 hrs by enzyme assay relative to control. In kind it is functional. The method in brief: as §3
Series [14] concerns MCF7. The experiment in a line: Induction of apoptosis in human MCF7 cells assessed as increase in Bax level incubated for 24 hrs by RT-PCR relative to control. Format: functional.
In another series the test system is A549. As to the kind of experiment: Antiproliferative activity against human A549 cells assessed as growth inhibition incubated for 48 hrs by MTT assay. In kind it is functional. The settings on record: A549, 48 h. The method in brief:
as §1

The test system of series [15] is MCF7. As to the kind of experiment: Induction of apoptosis in human MCF7 cells assessed as activation of caspase-3 level incubated for 24 hrs by enzyme assay relative to control. Format: functional. The method in brief: as §3

What is called viability is a per cent measure of how many cells are alive, often set against a control. By GI50 is commonly meant the concentration at which growth is held to half of that of the control. Regarding `CCc1c(C(=O)NCCc2ccc(N3CCOCC3)cc2)oc2ccc(Cl)cc12`, the Activity was found to be 34.29% in the series with MCF7 [1]; 24.53% in the series with MCF7 [2]; 2.29% in the series with MCF7 [6]; 8.92% with MCF7 [7]; 23.08% in the series with MCF7 [8]; 43.96% in the series on MCF7 [10]. Also, the Activity with MCF7 [11] turned out to be 31.49%. The viability at 96 h, 50 µM in [3] was determined as 91%. In addition, the GI50 in the series with PANC-1 stood at 1.3 µM; in the series with MCF7 [5], 0.7 µM; in the series with HT-29 it was 1.6 µM; in the series with A549 it was 1.8 µM. Further, the “fold change (FC)” value is listed as 16.83 with MCF7 [4]; 5.77 in the series with MCF7 [9]; 9.64 in the series with MCF7 [12]; 15.98 with MCF7 [13]; 34.46 with MCF7 [14]; 8.1 with MCF7 [15].

Turning to `CCc1c(C(=O)N2CCN(c3ccccc3)CC2)oc2ccc(Cl)cc12`, the viability at 96 h, 50 µM in series [3] is 82%. The GI50 in the series on PANC-1 worked out at 13.8 µM; with MCF7 [5] it was 13.6 µM; in the series on HT-29 it was 13.8 µM; in the series on A549 it was 14.7 µM.

For the compound `Cc1c(C(=O)N2CCN(c3ccccc3)CC2)oc2ccc(Cl)cc12`, the viability at 96 h, 50 µM in [3] was 92%. For the same compound, the GI50 with PANC-1 was 36 µM; in the series on MCF7 [5], 35.4 µM; in the series with HT-29, 34.7 µM; with A549, 29.5 µM.

As for `Cc1c(C(=O)NCCc2ccc(N3CCCCC3)cc2)oc2ccc(Cl)cc12`, the viability at 96 h, 50 µM in series [3] was found to be 79%. For the same compound, the GI50 in the series with PANC-1 is 4.1 µM; in the series with MCF7 [5], 4.9 µM; in the series with HT-29, 4.9 µM; in the series on A549, 4.4 µM. The “fold change (FC)” value in the series on MCF7 [15] was determined as 4.83.

In the case of `Cc1c(C(=O)N2CCC(Cc3ccccc3)CC2)oc2ccc(Cl)cc12`, the viability at 96 h, 50 µM in series [3] was 96%. Further, the GI50 was 18.6 µM with PANC-1, 16.4 µM in the series on MCF7 [5], 16.9 µM in the series with HT-29 and 15.4 µM with A549.

With `CCc1c(C(=O)NCCc2ccc(N3CCCC3)cc2)oc2ccc(Cl)cc12`, the viability at 96 h, 50 µM in series [3] is 89%. Moreover, the GI50 in the series with PANC-1 is 5.6 µM; in the series on MCF7 [5] it was 4.4 µM; in the series with HT-29, 5.4 µM; with A549, 4.9 µM. In addition, the “fold change (FC)” value in the series on MCF7 [15] amounted to 5.17.

On to `Cc1c(C(=O)NCCc2ccc(N3CCOCC3)cc2)oc2ccc(Cl)cc12`, for which the viability at 96 h, 50 µM in series [3] is 84%. The concentration for 50% growth inhibition (GI50) in the series on PANC-1 came to 3.3 µM; with MCF7 [5], 3.1 µM; in the series on HT-29 it was 3.9 µM; in the series on A549, 3.5 µM. For the same compound, the “fold change (FC)” value in the series with MCF7 [4] was 11.26; in the series on MCF7 [9] it was 2.56; in the series with MCF7 [12], 5.23; in the series on MCF7 [13] it was 13.58; in the series on MCF7 [14], 19.7; in the series on MCF7 [15], 5.9.

For the compound `Cc1c(C(=O)NCCc2ccc(N3CCCC3)cc2)oc2ccc(Cl)cc12`, the viability at 96 h, 50 µM in series [3] was 89%. The GI50 in the series with PANC-1 was 4.8 µM; in the series on MCF7 [5], 4.9 µM; with HT-29 it was 4.9 µM; in the series with A549 it was 5.2 µM.

Regarding `CCc1c(C(=O)N2CCC(Cc3ccccc3)CC2)oc2ccc(Cl)cc12`, the viability at 96 h, 50 µM in [3] turned out to be 90%. For the same compound, the GI50 in the series on PANC-1 came to 33.7 µM; in the series on MCF7 [5] it was 26.5 µM; with HT-29, 27.8 µM; in the series with A549, 27.9 µM.

For the compound `CCc1c(C(=O)NCCc2ccccc2)oc2ccc(Cl)cc12`, the viability at 96 h, 50 µM in [3] is 89%. Besides, the 50% growth inhibitory concentration (GI50) in the series on PANC-1 stood at 8.3 µM; in the series on MCF7 [5] it was 7.5 µM; in the series with HT-29, 7.7 µM; in the series with A549 it was 6 µM.

Turning to `COc1cccc2c1C(=O)c1c(O)c3c(c(O)c1C2=O)C[C@@](O)(C(=O)CO)C[C@@H]3O[C@H]1C[C@H](N)[C@H](O)[C@H](C)O1` [DOXORUBICIN], the Activity with MCF7 [1] came out at 22.17%. In addition, the GI50 was 1.41 µM in the series with PANC-1, 0.9 µM with MCF7 [5], 1.01 µM in the series on HT-29 and 1.21 µM in the series with A549. Moreover, the “fold change (FC)” value with MCF7 [4] is 13.13; in the series with MCF7 [9] it was 5.1; with MCF7 [12] it was 10.07; in the series on MCF7 [13] it was 17.4; in the series on MCF7 [14], 33.42; with MCF7 [15] it was 7.66.

As for `Cc1c(C(=O)NCCc2ccccc2)oc2ccc(Cl)cc12`, in [3], the viability at 96 h, 50 µM was 87%. For the same compound, the GI50 was 12.5 µM with PANC-1, 12.9 µM in the series on MCF7 [5], 12.2 µM with HT-29 and 11.4 µM in the series on A549.

Consider `CCc1c(C(=O)NCCc2ccc(N3CCCCC3)cc2)oc2ccc(Cl)cc12`, for which the viability at 96 h, 50 µM in series [3] was found to be 82%. Besides, the GI50 amounted to 4.6 µM with PANC-1, 3.6 µM in the series with MCF7 [5], 4.8 µM with HT-29 and 4.5 µM in the series with A549. For the same compound, in the series with MCF7 [15], the “fold change (FC)” value was 5.71.

As for `CCc1c(C(=O)NCCc2ccc(N(C)C)cc2)oc2ccc(Cl)cc12`, the viability at 96 h, 50 µM in series [3] stood at 85%. Also, the GI50 in the series on PANC-1 turned out to be 5.5 µM; in the series on MCF7 [5], 4.7 µM; with HT-29 it was 6.5 µM; with A549, 4.8 µM. Besides, the “fold change (FC)” value in the series with MCF7 [15] amounted to 3.87.

Consider `Cc1c(C(=O)NCCc2ccc(N(C)C)cc2)oc2ccc(Cl)cc12`, for which, in series [3], the viability at 96 h, 50 µM was found to be 90%. Further, the GI50 in the series on PANC-1 was 6.6 µM; in the series with MCF7 [5], 6.8 µM; with HT-29, 6.9 µM; with A549, 6.9 µM.
